# Experimental data: ChEMBL document CHEMBL4038311, “An Ursolic Acid Derived Small Molecule Triggers Cancer Cell Death through Hyperstimulation of Macropinocytosis” (J Med Chem, 2017)
# The source made the active and inactive calls. No cut-off for these calls is given here.
# Columns and labels:
# MCF7 [1] = test: Anticancer activity against human MCF7 cells assessed as cell viability at 20 uM after 48 hrs by CCK8 assay relative to control; type: functional; settings: MCF7, 48 h, read-out: Activity
# Summary of the method: (§1)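 Cells (5000/well, pre-incubated overnight) exposed to 20 µM for 48 h. CCK-8 absorbance read at 450 nm. Viability given as percent of vehicle (DMSO) control, mean ± SD. Six parallel wells per condition, at least three independent repeats.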
# HT-1080 [2] = test: Anticancer activity against human HT1080 cells assessed as cell viability at 20 uM after 48 hrs by CCK8 assay relative to control; type: functional; settings: HT-1080, 48 h, read-out: Activity; summary of the method: as §1
# HT-1080 [3] = test: Anticancer activity against human HT1080 cells assessed as vacuole formation at 20 uM after 24 hrs by phase contrast microscopic analysis; type: functional, cell-based
# HepG2 [4] = test: Anticancer activity against human HepG2 cells assessed as cell viability at 20 uM after 48 hrs by CCK8 assay relative to control; type: functional; settings: HepG2, 48 h, read-out: Activity; summary of the method: as §1
# HeLa [5] = test: Anticancer activity against human HeLa cells assessed as cell viability at 20 uM after 48 hrs by CCK8 assay relative to control; type: functional; settings: read-out: Activity; summary of the method: as §1
# SK-N-MC [6] = test: Anticancer activity against human SK-N-MC cells assessed as vacuole formation at 20 uM after 24 hrs by phase contrast microscopic analysis; type: functional, cell-based
# SK-N-MC [7] = test: Anticancer activity against human SK-N-MC cells assessed as cell viability at 20 uM after 48 hrs by CCK8 assay relative to control; type: functional; settings: read-out: Activity; summary of the method: as §1
# MCF7 [8] = test: Anticancer activity against human MCF7 cells assessed as vacuole formation at 20 uM after 24 hrs by phase contrast microscopic analysis; type: functional, cell-based
# HepG2 [9] = test: Anticancer activity against human HepG2 cells assessed as vacuole formation at 20 uM after 24 hrs by phase contrast microscopic analysis; type: functional, cell-based
# HeLa [10] = test: Anticancer activity against human HeLa cells assessed as vacuole formation at 20 uM after 24 hrs by phase contrast microscopic analysis; type: functional, cell-based
# HeLa [11] = test: Anticancer activity against human HeLa cells assessed as decrease in cell viability at 100 nM preincubated cells with Z-VAD-FMK for 1 hr followed by compound addition measured after 48 hrs by CCK8 assay; type: functional, cell-based
# HeLa [12] = test: Induction of apoptosis in human HeLa cells assessed as increase in cleaved PARP1 levels at 100 nM after 24 to 48 hrs by Western blot analysis; type: functional, cell-based
# HeLa [13] = test: Induction of apoptosis in human HeLa cells assessed as increase in cleaved caspase-3 levels at 100 nM after 24 to 48 hrs by Western blot analysis; type: functional, cell-based
SMILES,viability at 20 µM (MCF7 [1]),viability at 20 µM (HT-1080 [2]),Activity (HT-1080 [3]),viability at 20 µM (HepG2 [4]),viability at 20 µM (HeLa [5]),Activity (SK-N-MC [6]),viability at 20 µM (SK-N-MC [7]),Activity (MCF7 [8]),Activity (HepG2 [9]),Activity (HeLa [10]),Activity (HeLa [11]),Activity (HeLa [12]),Activity (HeLa [13])
C[C@H]1[C@H](C)CC[C@]2(C(=O)O)CC[C@]3(C)C(=CC[C@@H]4[C@@]5(C)Cc6cnn(-c7cccc(C#N)c7)c6C(C)(C)[C@@H]5CC[C@]43C)[C@H]12,28.1%,37.5%,Active,29.3%,37.3%,Active,31%,Active,Active,Active,,,
C[C@H]1[C@H](C)CC[C@]2(C(=O)O)CC[C@]3(C)C(=CC[C@@H]4[C@@]5(C)Cc6cnn(C7CCCC7)c6C(C)(C)[C@@H]5CC[C@]43C)[C@H]12,36.2%,27.9%,Active,44.6%,30.8%,Active,31.4%,Active,Active,Active,,,
C[C@H]1[C@H](C)CC[C@]2(C(=O)O)CC[C@]3(C)C(=CC[C@@H]4[C@@]5(C)Cc6cnn(CCO)c6C(C)(C)[C@@H]5CC[C@]43C)[C@H]12,40.5%,39%,inactive,57%,47%,inactive,63.3%,inactive,inactive,inactive,,,
C[C@H]1[C@H](C)CC[C@]2(C(=O)O)CC[C@]3(C)C(=CC[C@@H]4[C@@]5(C)Cc6cnn(-c7ccc(F)cc7)c6C(C)(C)[C@@H]5CC[C@]43C)[C@H]12,34.3%,27.3%,Active,58.6%,24.4%,Active,39.4%,Active,Active,Active,,,
C[C@H]1[C@H](C)CC[C@]2(C(=O)O)CC[C@]3(C)C(=CC[C@@H]4[C@@]5(C)Cc6cnn(-c7ccccc7)c6C(C)(C)[C@@H]5CC[C@]43C)[C@H]12,46.5%,38.7%,inactive,60.1%,40.9%,inactive,57.4%,inactive,inactive,inactive,,,
C[C@H]1[C@H](C)CC[C@]2(C(=O)O)CC[C@]3(C)C(=CC[C@@H]4[C@@]5(C)Cc6cnn(-c7ccncc7)c6C(C)(C)[C@@H]5CC[C@]43C)[C@H]12,39.7%,30.9%,inactive,56.8%,54.2%,inactive,79.9%,inactive,inactive,inactive,,,
C[C@H]1[C@H](C)CC[C@]2(C(=O)O)CC[C@]3(C)C(=CC[C@@H]4[C@@]5(C)CC[C@H](O)C(C)(C)[C@@H]5CC[C@]43C)[C@H]12 [URSOLIC ACID],57.6%,39.4%,inactive,34.1%,43.3%,inactive,67.2%,inactive,inactive,inactive,,,
CC(=O)O[C@H]1C(=O)[C@@]2(C)[C@H]([C@H](OC(=O)c3ccccc3)[C@]3(O)C[C@H](OC(=O)[C@H](O)[C@@H](NC(=O)c4ccccc4)c4ccccc4)C(C)=C1C3(C)C)[C@]1(OC(C)=O)CO[C@@H]1C[C@@H]2O,,,,,,,,,,,inactive,Active,Active
C[C@H]1[C@H](C)CC[C@]2(C(=O)O)CC[C@]3(C)C(=CC[C@@H]4[C@@]5(C)Cc6c(C(F)(F)F)nn(C)c6C(C)(C)[C@@H]5CC[C@]43C)[C@H]12,47.6%,35.8%,Active,46%,44.9%,Active,67.4%,Active,Active,Active,,,
C[C@H]1[C@H](C)CC[C@]2(C(=O)O)CC[C@]3(C)C(=CC[C@@H]4[C@@]5(C)Cc6cnn(CC7CC7)c6C(C)(C)[C@@H]5CC[C@]43C)[C@H]12,33.4%,23.5%,inactive,33.9%,19.9%,inactive,33.9%,inactive,inactive,inactive,,,
C[C@H]1[C@H](C)CC[C@]2(C(=O)O)CC[C@]3(C)C(=CC[C@@H]4[C@@]5(C)Cc6cnn(C)c6C(C)(C)[C@@H]5CC[C@]43C)[C@H]12,47.6%,35.8%,Active,46%,44.9%,Active,67.4%,Active,Active,Active,,,
CCOC(=O)Cn1ncc2c1C(C)(C)[C@@H]1CC[C@]3(C)[C@H](CC=C4[C@@H]5[C@@H](C)[C@H](C)CC[C@]5(C(=O)O)CC[C@]43C)[C@@]1(C)C2,28.9%,55.2%,inactive,43.7%,44.2%,inactive,66.6%,inactive,inactive,inactive,,,
C[C@H]1[C@H](C)CC[C@]2(C(=O)O)CC[C@]3(C)C(=CC[C@@H]4[C@@]5(C)Cc6cnn(-c7cccc(F)c7)c6C(C)(C)[C@@H]5CC[C@]43C)[C@H]12,46.6%,33.5%,inactive,29.5%,33.3%,inactive,24.6%,inactive,inactive,inactive,,,
